Reference: ChEMBL document CHEMBL4513216, “Probing the Open Global Health Chemical Diversity Library for Multistage-Active Starting Points for Next-Generation Antimalarials” (ACS Infect Dis, 2020)

Experiment: Toxicity liver stage against HepG2, at 10uM
Assay type: cell-based
Set-up: test concentration 10 uM, cell line HepG2-A16-CD81EGFP
Details: human, HepG2-A16-CD81EGFP cells; read-out: INHIBITION
Outline: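 Uninfected HepG2-A16-CD81EGFP cells, 3 × 10^3 per well, 1536-well, plated on prespotted compound at 10 μM final, parasite-free screening media added to match infected plates; puromycin 10 μM positive, DMSO 0.5% negative; run in parallel with 48 h PbLuc assay at 37 °C, 5% CO2; viability by CellTiter-Glo luminescence, normalized to controls.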

CC(C)(C)c1coc([C@@H]2COCCN2Cc2c[nH]cn2)n1
cytotoxicity at 10 µM: 1.21%

Cn1ccc2c(ccn2CC(=O)Nc2ccc(Br)cc2)c1=O
cytotoxicity at 10 µM: 10.4%

COC(=O)N1CC2=CC(C)(C)COc3ccc(OC)c(c32)C1
cytotoxicity at 10 µM: 5%

Cc1ccc(-c2nn(C)c(C(=O)O)c2Br)cc1
cytotoxicity at 10 µM: -49.7%

O=C(NC1CCCC1)c1nc(COc2ccc3c(c2)OCO3)no1
cytotoxicity at 10 µM: 2.87%

CC(=O)N1CCN(C(=O)c2ccc3ccn(C)c3c2)CC1
cytotoxicity at 10 µM: -0.173%

CCN1CC2(CC1=O)CN(C(=O)COC)CCN(S(C)(=O)=O)C2 (stereo unspecified)
cytotoxicity at 10 µM: 0.165%

CCN(CC)[C@@H]1CN(Cc2ccc(C)o2)[C@@H]2CCCO[C@H]12
cytotoxicity at 10 µM: -148%

Cc1nc(-c2noc3ccc(C(=O)NCCN4CCOCC4)cc23)co1
cytotoxicity at 10 µM: 15%

CN(C)S(=O)(=O)N1C[C@H]2CCC[C@@]2(COCC2CC2)C1
cytotoxicity at 10 µM: 6.13%

c1cnn([C@@H]2CN(Cc3nccs3)[C@@H]3CCCO[C@@H]32)c1
cytotoxicity at 10 µM: 9.07%

COCCN1C=NC2(CCC(C(=O)Nc3ccc(C)cc3)CC2)C1=O (stereo unspecified)
cytotoxicity at 10 µM: 15.1%

CNC(=O)[C@@H]1COC[C@H]2CN(C(=O)COc3ccccc3)C[C@H]21
cytotoxicity at 10 µM: -1.65%

Cc1ccc(N2CCCc3sc(C(=O)NCc4cccnc4)nc32)nn1
cytotoxicity at 10 µM: -2.96%

COc1ccc(C2=Nn3c(CN)nnc3-c3ccccc3C2)cc1
cytotoxicity at 10 µM: 8.55%

CCc1nc(NCCCn2cccn2)c2c(n1)c(C)nn2CC
cytotoxicity at 10 µM: 6.36%

Cc1cc(CN2CCc3nc(C(C)C)nc(O)c3CC2)c(C)s1
cytotoxicity at 10 µM: -0.782%

CC(=O)N1CCCC1c1cccc(NCc2ccccc2F)n1 (stereo unspecified)
cytotoxicity at 10 µM: -13.8%

CN(C)Cc1ccnc(C2CCCN2Cc2ccc(F)cn2)n1 (stereo unspecified)
cytotoxicity at 10 µM: -17.7%

CO[C@H]1CN(C(=O)c2ccc3oc(C)cc3c2)C[C@@]12CCCO2
cytotoxicity at 10 µM: -6.14%

CC(C)(N)C(=O)N1CCC(c2nccnc2Oc2ccccc2F)CC1
cytotoxicity at 10 µM: -13.9%

c1cnc(-c2cnc(N3CCSCC3)nc2C2CC2)cn1
cytotoxicity at 10 µM: 17.3%

CC(=O)Nc1nc(C2CCN(CC(N)=O)CC2)cs1
cytotoxicity at 10 µM: -2.76%

COC(=O)CC(NC(=O)c1cccc(N2CCCC2=O)c1)c1cccs1 (stereo unspecified)
cytotoxicity at 10 µM: -51.4%

CC(C)NC(=O)c1cnc(Sc2nccn2C)c(Cl)c1
cytotoxicity at 10 µM: -41.4%

c1ccc(N2CCC(OCC3CCCCO3)CC2)nc1 (stereo unspecified)
cytotoxicity at 10 µM: -1.03%

CCS(=O)(=O)CC(=O)Nc1ccccc1N1CCc2ccccc21
cytotoxicity at 10 µM: 9.26%

c1ccc2c(NC3CCc4ncnn4C3)ncnc2c1 (stereo unspecified)
cytotoxicity at 10 µM: 7.21%

COCCN1CCN(Cc2coc(-c3ccccc3Cl)n2)CC1
cytotoxicity at 10 µM: -1.67%

CCNC(=O)C(C)NC(=O)Nc1ccccc1Cl (stereo unspecified)
cytotoxicity at 10 µM: 5.72%

COCC(C)N(C)C(=O)CCc1c(C)nc2c(C#N)cnn2c1C (stereo unspecified)
cytotoxicity at 10 µM: -43.3%

CCNC(=O)N1CCC(=Cc2ccccc2)CC1
cytotoxicity at 10 µM: 3.87%

O=C(Nc1ccc(OC(F)F)cc1)N1CCC(c2nnc[nH]2)CC1
cytotoxicity at 10 µM: 7.25%

CC(C)N(C)C(=O)C1CCN(Cc2cnc3ccccn23)CC1
cytotoxicity at 10 µM: 27.5%

CCS(=O)(=O)N1CCCN(CCCOC)CC1
cytotoxicity at 10 µM: 7.73%

Cc1nccn1-c1ccc(C(C)NCCc2ccccn2)cc1 (stereo unspecified)
cytotoxicity at 10 µM: 10.4%

COc1ccc(S(=O)(=O)C(F)(F)F)cc1NC(=O)CSC
cytotoxicity at 10 µM: 10.9%

CCOCCCNC(=O)CCSCc1csc(C)n1
cytotoxicity at 10 µM: -3.57%

O=C(CN1CCS(=O)(=O)CC1)NC1CCCOc2ccccc21 (stereo unspecified)
cytotoxicity at 10 µM: 4.81%

COc1ccc(C(=O)CCC(=O)NCc2c(C)noc2C)cc1F
cytotoxicity at 10 µM: 2.43%

Cc1nn(CN(Cc2ccsc2)C2CC2)c(=O)c2noc(C)c12
cytotoxicity at 10 µM: -1.54%

O=C(NCCN1CCOCC1)c1cnc(Cc2ccc(F)cc2)s1
cytotoxicity at 10 µM: 16.7%

CCN(CC1CN(CC2CCC2)CCO1)c1cccnn1 (stereo unspecified)
cytotoxicity at 10 µM: 2.82%

CCC(CNC(=O)c1ccc(F)cc1F)N1CCc2ccccc2C1 (stereo unspecified)
cytotoxicity at 10 µM: 10.9%

COc1ccccc1OCC(=O)NS(=O)(=O)c1ccc(F)cc1F
cytotoxicity at 10 µM: 8.68%

CCNC(=O)CNC(=O)Nc1cccc(Cl)c1SC(F)F
cytotoxicity at 10 µM: -1.76%

Cc1nc(NC(=O)c2cccnc2N2CCOCC2)sc1C
cytotoxicity at 10 µM: -0.0261%

OCC1CCCN1c1cc(NCCc2ccccn2)ncn1 (stereo unspecified)
cytotoxicity at 10 µM: -0.813%

N#Cc1cc(F)c(N2CCC(NS(=O)(=O)c3cccs3)CC2)c(F)c1
cytotoxicity at 10 µM: 8.76%

Cc1cc(N2CCCC2c2nnc3n2CCCCC3)nc(N)n1 (stereo unspecified)
cytotoxicity at 10 µM: -10.1%

CN1CCN(c2ccnc3c(F)cc(Br)cc23)CC1
cytotoxicity at 10 µM: 27.2%

Cc1noc(C)c1CC(=O)NCC(CC(C)C)N1CCOCC1 (stereo unspecified)
cytotoxicity at 10 µM: -40.6%

Cc1cc(S(C)(=O)=O)c(C)c(S(=O)(=O)N2CCCC(C)C2)c1 (stereo unspecified)
cytotoxicity at 10 µM: 22.6%

CC(C)COC1CCN(C(=O)c2ccc(C(F)(F)F)[nH]c2=O)CC1
cytotoxicity at 10 µM: 0.0436%

FC(F)(F)COCCN1CCc2cncnc2C1
cytotoxicity at 10 µM: -2.67%

CCC(C)(CC(=O)O)NC(=O)Cc1ccccc1F (stereo unspecified)
cytotoxicity at 10 µM: -1.28%

COCC(=O)Nc1ccnn1-c1ccc(Cl)cc1
cytotoxicity at 10 µM: 2.18%

Cc1ccc(-c2nc(CN(Cc3ccco3)C3CCS(=O)(=O)C3)cs2)o1 (stereo unspecified)
cytotoxicity at 10 µM: 10.3%

COC(=O)c1ccc(CN(C)C(=O)c2cnsn2)cc1
cytotoxicity at 10 µM: 9.59%

COCC(=O)NCCC(=O)N1CCN(S(=O)(=O)c2cccc(Br)c2)CC1
cytotoxicity at 10 µM: -40.4%

Cc1cc(CNc2ccnn2C)ccc1-n1cncn1
cytotoxicity at 10 µM: -43.2%

CN(CC(=O)N1CCCC1)Cc1nc2c(cnn2C)c(=O)[nH]1
cytotoxicity at 10 µM: -1.38%

O=C(CC1CC1)N[C@@H]1CN(C(=O)c2ccsc2)C[C@@H]2CCCO[C@@H]21
cytotoxicity at 10 µM: -109%

COCC(=O)N1CCO[C@]2(CCC[C@H]2COC)C1
cytotoxicity at 10 µM: -97.5%

CC(=O)N1CCC2(CCN(C(=O)c3cccc(C(F)(F)F)c3)CC2)C1
cytotoxicity at 10 µM: -71.5%

Cc1ccnc(N2CCC(C(N)=O)CC2)n1
cytotoxicity at 10 µM: -18.3%

CC(C)CC(=O)N1CC(=O)c2sc(Nc3ccc(F)cc3F)nc2C1
cytotoxicity at 10 µM: -2.89%

CN1CCC(O)(CCNC(=O)[C@@]23CNC[C@@H]2CN(C2CCCC2)C3)CC1
cytotoxicity at 10 µM: -1.92%

CSCCc1c(-c2ccccc2)ncn1CCNc1cccnc1
cytotoxicity at 10 µM: 5.29%

Cc1c(CN2C[C@H](O)[C@@H](N3CCOCC3)C2)[nH]c2ccc(F)cc12
cytotoxicity at 10 µM: 5.86%

CCc1nc(NC(=O)N(C)Cc2ccoc2)nn1C
cytotoxicity at 10 µM: 0.79%

CN(CCn1ccc2ccccc21)C(=O)Cc1nnn[nH]1
cytotoxicity at 10 µM: -8.93%

CN1CCN(Cc2nnc(C3CCN(C(CO)CO)CC3)n2C)CC1
cytotoxicity at 10 µM: 2.52%

C[C@@H]1CN(Cc2cc(C3CCCCC3)no2)CC[C@@]1(O)C1CC1
cytotoxicity at 10 µM: 0.957%

COc1ccccc1OC1CCN(C(=O)C2CCCN(C)C2)CC1 (stereo unspecified)
cytotoxicity at 10 µM: -53.5%

c1ccc(COCCN2CCc3[nH]cnc3C2c2ccco2)cc1 (stereo unspecified)
cytotoxicity at 10 µM: -2.01%

CC(C)CN(Cc1ccsc1)C(=O)CCCn1cncn1
cytotoxicity at 10 µM: -47.9%

COc1cc(C)ccc1OCc1nc(C(=O)N2CCCNC(=O)C2)co1
cytotoxicity at 10 µM: -44.5%

Cc1ccc(Cl)cc1-n1nnnc1C1(N2CCCC2)CCCCC1
cytotoxicity at 10 µM: 18.9%

CCOc1ccc(C(=O)CCC(=O)N(C)Cc2nc(C)c[nH]2)cc1C
cytotoxicity at 10 µM: -5.45%

c1cnc(N2CCC3(CCCN(CC4CCCCC4)C3)C2)cn1 (stereo unspecified)
cytotoxicity at 10 µM: -1.62%

CC(O)C1CCN(Cc2cnc3c(-c4ccccc4)cnn3c2)CC1 (stereo unspecified)
cytotoxicity at 10 µM: -0.537%

Fc1ccc(C2(CNCCc3cccs3)CCOC2)cc1 (stereo unspecified)
cytotoxicity at 10 µM: -149%

CC(=O)N1CCc2c(nc(N(C)C)nc2NCCc2cccs2)C1
cytotoxicity at 10 µM: -54%

Cc1cc(C(=O)N(C)CCCn2cccn2)nc(N)n1
cytotoxicity at 10 µM: -7.04%

CCCOCCN1CCC2(CC1)CC(=O)N(Cc1cc(F)cc(F)c1)C2
cytotoxicity at 10 µM: 2.71%

COc1ccc2[nH]c(=O)c(CN(C)CCN3CCCC3)cc2c1
cytotoxicity at 10 µM: 1.97%

CNc1ncc(CN(C)c2ncnc3onc(C)c23)cn1
cytotoxicity at 10 µM: -16.8%

CN(c1ccc(Cl)c(C(=O)NCCCN2CCOCC2)c1)S(C)(=O)=O
cytotoxicity at 10 µM: 1.05%

CCN1CCC(CC(=O)N2CCc3sc(C(=O)N(C)C)cc3C2)CC1
cytotoxicity at 10 µM: -21.1%

CS(=O)(=O)N1CCC(Oc2ccc(C(=O)N3CCSCC3)cc2Cl)CC1
cytotoxicity at 10 µM: 16.2%

Cc1nnc(NC(=O)CN2CCc3nn(C)c(=O)cc3C2)s1
cytotoxicity at 10 µM: -6.18%

c1ccc(OC2CCCC2)c(CNC2CCc3ncnn3C2)c1 (stereo unspecified)
cytotoxicity at 10 µM: -5.43%

Cc1cc(NC(=O)CN2CCn3c(nnc3C(C)C)C2)no1
cytotoxicity at 10 µM: -1.11%

CN(Cc1ccsc1)C(=O)CN1CCCC1Cn1cccn1 (stereo unspecified)
cytotoxicity at 10 µM: -3.78%

CNC(=O)N1CCC2(CC1)c1ncc(-c3cccc(F)c3)n1CCN2C
cytotoxicity at 10 µM: 7.97%

Cn1cc(-c2cnc3n2CCC32CCN(S(=O)(=O)C3CC3)CC2)cn1
cytotoxicity at 10 µM: -139%

CCOC(=O)[C@]12CCCN(Cc3cccs3)C[C@H]1CN(C(C)C)C2
cytotoxicity at 10 µM: 12.2%

O=C1CC[C@@H]2[C@@H](CCN2C(=O)c2ccsc2)N1Cc1ccncc1
cytotoxicity at 10 µM: -71.5%

O=C(N1CCCC1)N1C[C@H]2CCC[C@@]2(COCc2ccccn2)C1
cytotoxicity at 10 µM: -106%

Cc1ccc(CN2CCCC3(CCCN3S(C)(=O)=O)C2)s1 (stereo unspecified)
cytotoxicity at 10 µM: -97.9%

CCn1cc2c(n1)CN(Cc1ccc(C)o1)CC2COCC1CC1 (stereo unspecified)
cytotoxicity at 10 µM: -80.7%

Cc1cc(-c2cnc(N3CCCC(C)C3)nc2-c2cccnc2C)on1 (stereo unspecified)
cytotoxicity at 10 µM: 7.85%

c1cc(-c2ccc3c(c2)CCC32CCN(c3nncs3)CC2)ccn1
cytotoxicity at 10 µM: 20.4%

Cn1cncc1CN1C[C@@H]2OCCN(c3ncccn3)[C@@H]2C1
cytotoxicity at 10 µM: -67%

c1ccc(COC[C@H]2CCC[C@@]23CNCCO3)nc1
cytotoxicity at 10 µM: -91.9%

CC(C)CN1C(=O)C[C@@H]2[C@@H]1CCN2Cc1cccc(C#N)c1
cytotoxicity at 10 µM: -66.4%

CCOCC1CN(c2ccc(C)nn2)Cc2nn(CC)cc21 (stereo unspecified)
cytotoxicity at 10 µM: 11.5%

Cc1noc(C)c1CN1CCO[C@H]2CN(Cc3cccc(F)c3)C[C@H]21
cytotoxicity at 10 µM: -99.8%

c1csc(CN2CCOCC3(CCN(C4CCOCC4)C3)C2)n1 (stereo unspecified)
cytotoxicity at 10 µM: 0.487%

O=c1[nH][nH]c2cn(-c3ccccc3)c(=O)n12
cytotoxicity at 10 µM: 4.6%
